High-throughput results from PubChem BioAssay.
Most compounds without a hit are left out; they make up all but 5.8% or so of the library.
KCC2 mod: modulates chloride dependent transport by human KCC2; Q9H2X9; KCC2 cells, thallium flux FluoZin-2 fluorescence; B-score of Tl+ flux slope (higher = more flux/activation; lower = inhibition) at 10 µM; 190,000 tested, 2.2% active; AID 1456;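 active means thallium flux slope and its plate-corrected score both differing from the plate sample mean at a set confidence after two filtering rounds, in either direction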;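 further: slope of fluorescence scaled to starting intensity during 10 to 20 s after thallium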
Target sequence (Q9H2X9 whole entry, looked up): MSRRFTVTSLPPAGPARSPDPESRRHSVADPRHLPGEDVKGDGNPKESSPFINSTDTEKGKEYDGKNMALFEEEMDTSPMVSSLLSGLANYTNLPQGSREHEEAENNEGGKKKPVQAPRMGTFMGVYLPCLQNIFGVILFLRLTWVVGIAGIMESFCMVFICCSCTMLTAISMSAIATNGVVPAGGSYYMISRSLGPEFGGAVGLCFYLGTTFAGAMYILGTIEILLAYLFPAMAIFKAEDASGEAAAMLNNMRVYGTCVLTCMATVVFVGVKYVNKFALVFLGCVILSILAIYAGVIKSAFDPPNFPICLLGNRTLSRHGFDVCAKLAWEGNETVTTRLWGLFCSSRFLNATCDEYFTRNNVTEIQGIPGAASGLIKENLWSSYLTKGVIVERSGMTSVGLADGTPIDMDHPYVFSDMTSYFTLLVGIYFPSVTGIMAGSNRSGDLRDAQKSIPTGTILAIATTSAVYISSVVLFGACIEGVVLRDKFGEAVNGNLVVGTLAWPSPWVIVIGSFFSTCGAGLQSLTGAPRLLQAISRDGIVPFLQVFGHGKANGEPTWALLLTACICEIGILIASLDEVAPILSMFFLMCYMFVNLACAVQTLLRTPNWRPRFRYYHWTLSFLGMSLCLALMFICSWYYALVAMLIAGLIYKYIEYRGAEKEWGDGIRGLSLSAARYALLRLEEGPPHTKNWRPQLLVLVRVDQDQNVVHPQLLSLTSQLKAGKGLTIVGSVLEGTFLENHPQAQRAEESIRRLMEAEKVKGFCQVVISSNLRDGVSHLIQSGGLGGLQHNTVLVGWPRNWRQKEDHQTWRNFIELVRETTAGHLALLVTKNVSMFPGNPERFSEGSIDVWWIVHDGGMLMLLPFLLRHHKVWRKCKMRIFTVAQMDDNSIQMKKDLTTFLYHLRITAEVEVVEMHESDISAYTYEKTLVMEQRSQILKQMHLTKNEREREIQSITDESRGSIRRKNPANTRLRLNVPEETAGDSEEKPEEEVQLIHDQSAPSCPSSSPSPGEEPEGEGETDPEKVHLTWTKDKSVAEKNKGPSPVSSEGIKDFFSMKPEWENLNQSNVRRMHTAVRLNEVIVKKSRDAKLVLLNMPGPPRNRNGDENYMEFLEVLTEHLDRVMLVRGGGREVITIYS
RBBP9 inhibitor: inhibitors of human serine hydrolase RBBP9 | O75884 | recombinant RBBP9, FP-Rh probe fluorescence polarization | inhibition, % at 7.94 µM | 220,000 tested, 0.2% active | AID 1515;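 active means inhibition above the campaign mean of all tested compounds plus 3 SD, cut at about 14% in these data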;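 further: plate controls were DMSO wells with RBBP9 for no effect and wells lacking RBBP9 protein for full effect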
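Material: RBBP9 protein. Amount: RBBP9 at 2.5 µM in dispensed solution, before mixing. Schedule: 30 min then 45 min, 25 °C. Medium: Tris buffer pH 8.0, NaCl, Pluronic. Measured by: fluorescence polarization. Measure: percent inhibition from mP, scaled between DMSO and no-protein wells. Replication: one well per compound.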
14-3-3 Bad PPI: disrupts binding of bovine 14-3-3 zeta to phospho-Bad peptide | P63103 | TR-FRET 14-3-3zeta/Dy647-pBad peptide displacement, 1 h | inhibition, % at 21.7 µM | 220,000 tested, 0.71% active;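 active means inhibition above about 70%, limit read from the data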;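 further: 0% = full 14-3-3 plus peptide FRET controls and 100% = background without 14-3-3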
NCF1 inh: p47phox (human) inhibition | P14598 | p47phox/p22phox peptide binding, fluorescence polarization, 2 h | inhibition, % at 24.7 µM | 220,000 tested, 0.53% active | AID 1274;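 active means inhibition above about 30%, limit read from the data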;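 further: 0% = p47phox with labelled peptide and 100% = labelled peptide alone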
ROMK primary: modulators of human ROMK potassium channel; P48048; Tet-inducible ROMK, thallium flux fluorescence; actives lie on both sides; B-score at 10 µM; 130,000 tested, 2% active; AID 1918;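 active means signal ratio slope over the read window, or its plate-corrected B-score, at least 3 SD from the plate mean, either direction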;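 further: B-score of the F/F0 ratio slope over 7 to 12 s after thallium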
WT yeast gro inh: growth inhibition of WT yeast, mitochondrial fusion screen; mitochondrial fusion phenotypic screen, WT strain; inhibition, % at 10 µM; 190,000 tested, 2.1% active; in the data active means inhibition above about 58%; tested in S. cerevisiae
ROMK retest: retested hit modulating human ROMK potassium channel. shares compounds with ROMK primary. ROMK thallium flux, fluorescence ratio; stronger effect = lower value. normalized thallium flux (F/F0 slope) at 10 µM. 3,000 tested, 54% active. AID 1917;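 active means Flux at 10 µM at least 3 SD below or above vehicle control mean in one or both replicates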
* hit, by the source's call; i = inactive; u = inconclusive; x = no result shown.

SMILES | KCC2 mod | RBBP9 inhibitor | 14-3-3 Bad PPI | NCF1 inh | ROMK primary | WT yeast gro inh | ROMK retest
CNC(=S)NNC(=O)c1c(C)nc2cc(C)ccn12 | 0.5 | 3 | -8 | -10 | -0.14 | x | x
COc1ccc(-n2c(C)cc(/C=C3\SC(=S)N(Cc4ccco4)C3=O)c2C)cc1 | 1.2 | -3 | -13 | -86 | -0.13 | 15 | x
O=C(NNC1CC(=O)N(c2ccccc2)C1=O)c1cccnc1 (stereo not drawn) | 1.2 | -7 | -1 | -12 | x | x | 0.074
Nc1nc(-c2ccccn2)nc(N)c1Cc1ccc(Cl)cc1Cl | 0.16 | 2 | -13 | 1 | 0.019 | -5 | x
O=C1NC(c2ccccc2)=C(c2ccc3ccccc3n2)C(c2ccc(F)cc2)N1 (stereo not drawn) | -1.7 | -12 | 6 | -10 | -3* | 1 | 0.076
Cn1c(-[n+]2c(-c3ccccc3)cc(-c3ccccc3)cc2-c2ccccc2)nc2cc([N+](=O)[O-])ccc21 | -0.71 | -6 | 20 | 1 | x | 34 | 0.06*
CC(C)C(=O)Nc1ccc(S(=O)(=O)Nc2ccccn2)cc1 | 0.16 | 3 | -1 | 4 | 0.62 | -20 | x
CC1=C(C(=O)OCC(Cl)(Cl)Cl)N2C(=O)C(NC(=O)Cc3ccccc3)C2SC1 (stereo not drawn) | -2.2 | -7 | -4 | -13 | -3.1* | 28 | 0.061*
CCN(CC)S(=O)(=O)c1ccc(NC(=O)c2ccc(Sc3nncn3C)c([N+](=O)[O-])c2)cc1 | -0.75 | -2 | -4 | -4 | x | 13 | x
Cc1nc([N+](=O)[O-])c(SCC(N)=O)n1Cc1ccccc1 | 0.48 | -5 | -12 | 5 | -0.24 | -2 | x
Cn1c(Cc2ccccc2)nnc1SCc1nc2ccccc2c(=O)[nH]1 | 1.1 | -9 | 2 | 1 | 2.5 | -11 | 0.086
CC(C)CCOC(=O)C[N+](C)(C)CCOC1CC2CCC1(C)C2(C)C (stereo not drawn) | 0.73 | 4 | -9 | -4 | -4.1* | 19 | 0.052*
COc1ccc(C2C=C(c3ccc(Br)cc3)Nc3nc(N4C(=O)CCC4=O)nn32)cc1 (stereo not drawn) | x | -10 | -11 | -19 | x | 6 | x
Cc1cc2ccccc2n1CCNC(=O)c1cccs1 | x | 3 | -11 | -13 | x | 21 | 0.069*
N#C/C(=C(/O)C(Cl)(Cl)Cl)c1nc2ccccc2[nH]1 | -0.34 | 5 | 12 | -3 | -4.9* | x | 0.045*
COc1cccc(-c2nnc(SCC(=O)Nc3cc(C)ccc3OC)n2N)c1 | 0.38 | -5 | 3 | -17 | x | 17 | u
O=C(Nc1nc(-c2cccs2)c(C(=O)C(F)(F)F)s1)c1ccccc1 | -2.5 | -15 | 12 | -10 | -6.5* | 60* | 0.054*
CC(C)(C)Nc1nc(Cl)nc(NCc2ccccc2)n1 | 0.064 | -9 | -1 | -1 | -8.5* | x | 0.047*
O=C1CC(c2ccc(Cl)c(Cl)c2)CC(O)=C1C=NCCN1CCNCC1 (stereo not drawn) | -0.17 | 3 | -11 | -3 | x | 0 | 0.057*
COc1ccc(N2CCc3c(C)nc4c(OC)cc(OC)cc4c32)c(OC)c1 | -0.8 | -7 | -6 | -9 | x | 51 | 0.061*
Cc1noc2ncnc(Sc3ccc(Br)cc3)c12 | -1 | -9 | 2 | 2 | -0.85 | 58 | x
CC1(C)Cc2c(c(-c3ccccc3)[nH]c(=O)c2C#N)CS1 | x | -4 | 0 | -16 | 0.62 | -18 | x
Nc1cc(N)nc(CS)n1 | 0.37 | -8 | -5 | 6 | 0.52 | x | x
CCN(CC(=O)Nc1cc(OC)ccc1OC)Cc1nc2ccccc2c(=O)[nH]1 | -0.027 | -4 | -5 | -1 | 2.8* | 0 | 0.07
CNCCOc1ccccc1-c1ccccc1 | 0.31 | 6 | 36 | -9 | 0.15 | 6 | x
SMILES | KCC2 mod | RBBP9 inhibitor | 14-3-3 Bad PPI | NCF1 inh | ROMK primary | WT yeast gro inh | ROMK retest
O=c1c(-c2cccc([N+](=O)[O-])c2)[n+]([O-])c2ccccc2n1O | -0.48 | 1 | -2 | -7 | x | x | x
O=C1CN(C(=O)c2cc3ccccc3oc2=O)C(c2ccc(F)cc2)c2cc(F)ccc2N1 (stereo not drawn) | -0.0083 | 1 | -8 | -7 | 4* | -17 | 0.075
CN(C(=O)CSc1nnc(-c2ccncc2)n1C)C1CCS(=O)(=O)C1 (stereo not drawn) | -0.28 | 4 | -2 | 1 | 3.1* | -4 | 0.076
CN(C)C(=O)c1sccc1Oc1ccc(F)cc1[N+](=O)[O-] | x | -1 | -1 | -10 | -0.44 | -7 | 0.08
C=CCn1c(SCC(N)=O)nnc1-c1cccc(Br)c1 | 0.38 | -6 | 1 | -17 | x | -3 | 0.087
CCOCCN1CCN(C(=O)CN2CCCC2=O)CC1 | 0.65 | -6 | -13 | -15 | 0.42 | 2 | x
CCOc1cc(CNc2ccc3c(c2)OCCO3)cc(Br)c1OC | -1.3 | -4 | 2 | -5 | 4.9* | 27 | 0.076
O=C(Nc1sc2c(c1C(=O)c1ccccc1)CCCC2)c1cccnc1 | -0.47 | -4 | -15 | -9 | -3.7* | 7 | 0.068*
C=CCOC(=O)c1cn(CC)c2nc(C)ccc2c1=O | -0.54 | -4 | 20 | -10 | 0.14 | -8 | x
CCN(CC)S(=O)(=O)c1ccc(Cl)c(NC(=O)COC(=O)c2cccn2C)c1 | -0.98 | -18 | 4 | -4 | 2.7* | 9 | 0.073
CN(/N=C/c1cccnc1)c1cnn(-c2ccc(F)c(Cl)c2)c(=O)c1Cl | -0.022 | 10 | 18 | -39 | 1.7* | -12 | 0.089
CC(=O)NS(=O)(=O)c1ccc(NC(=O)CSc2ccccc2)cc1 | -0.65 | -11 | -2 | 26 | x | x | 0.079
CC(Cn1nnc2ccccc21)C(=O)O (stereo not drawn) | 0.71 | 0 | 2 | 0 | 0.57 | -9 | x
COc1cc(Cl)c(C)cc1NC(=O)CNC(C)c1ccccc1OC (stereo not drawn) | -0.22 | -7 | -4 | -21 | -4* | 45 | 0.061*
COc1ccc(OC)c(NC(=O)c2cccc(S(=O)(=O)N(Cc3ccccc3)c3ccccc3OC)c2)c1 | 1 | -14 | 12 | -28 | x | 11 | 0.078
CC(=O)c1ccc(N/N=C(/C(N)=O)C2=NC(C)(C)Cc3ccccc32)cc1 | -0.51 | -7 | 0 | 2 | -5.4* | 2 | 0.049*
Cc1ccccc1CN1CCc2c(OCC(=O)N3CCCc4ccccc43)cccc2C1=O | -1.4 | -15 | 29 | -13 | -0.99 | 62* | 0.08
O=C(O)c1ccccc1N/N=C/c1cc(Br)cc(Br)c1O | 2.3 | -6 | 32 | -34 | x | x | x
